In ChEMBL document CHEMBL2401719, “The development of a new class of inhibitors for betaine-homocysteine S-methyltransferase” (Eur J Med Chem, 2013):

Experiments:
[1] = molecular target: T1, Betaine--homocysteine S-methyltransferase 1 (Homo sapiens) (UniProt Q93088); assay: Inhibition of human recombinant BHMT using N-methyl-[14C]-betaine/D,L-homocysteine as substrate at 20 uM after 30 mins by scintiillation counting analysis
T1 sequence (whole entry): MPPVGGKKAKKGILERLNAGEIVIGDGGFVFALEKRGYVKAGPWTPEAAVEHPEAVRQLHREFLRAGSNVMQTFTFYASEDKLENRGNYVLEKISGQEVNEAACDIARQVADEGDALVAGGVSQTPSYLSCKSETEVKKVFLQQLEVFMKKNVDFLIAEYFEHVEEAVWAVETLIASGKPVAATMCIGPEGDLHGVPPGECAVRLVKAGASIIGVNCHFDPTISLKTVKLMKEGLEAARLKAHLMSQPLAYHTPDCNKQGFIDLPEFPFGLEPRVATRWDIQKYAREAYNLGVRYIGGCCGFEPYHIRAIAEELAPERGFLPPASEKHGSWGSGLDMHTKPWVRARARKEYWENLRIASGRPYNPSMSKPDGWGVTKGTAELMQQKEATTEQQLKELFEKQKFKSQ
Summary of the method: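 Human recombinant BHMT assayed in pH 7.5 buffer with 0.25 mM betaine and 0.1 mM D,L-homocysteine, compound at a single fixed concentration. Percent inhibition is the average of triplicates, with data reproducible within ±15%.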

[2] = molecular target: T2, Betaine--homocysteine S-methyltransferase 1 (Homo sapiens, UniProt Q93088); assay: Inhibition of human recombinant BHMT using N-methyl-[14C]-betaine/D,L-homocysteine as substrate after 30 mins by scintiillation counting analysis
T2 sequence (Q93088 whole entry): T1 sequence (whole entry)
Summary of the method: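 Human recombinant BHMT assayed in pH 7.5 buffer with 2 mM betaine and 1 mM D,L-homocysteine. Each IC50 data point was run in duplicate.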

| Compound | inhibition [1] | IC50 [2] |
| --- | --- | --- |
| O=C(O)CCCCS[C@@H]1CN[C@H](C(=O)O)C1 | 24% |  |
| NC(CCSCCCCC(=O)O)[PH](=O)O (racemic) | 95% | 5 µM |
| NC(CCSCCCCC(=O)O)c1nnn[nH]1 (racemic) | 0% |  |
| O=C(O)CCCCS[C@H]1CN[C@H](C(=O)O)C1 | 0% |  |
| CC(C)(CCSCCC(N)[PH](=O)O)CC(=O)O (racemic) | 99% | 1.1 µM |

The next lines start with results.

| inhibition [1] | Compound | IC50 [2] |
| --- | --- | --- |
| 58% | NC(CCSCCCCC(=O)O)P(=O)(O)O (racemic) | 219 µM |
| 15% | NC(CCSCCCCC(=O)O)c1nc(=O)o[nH]1 (racemic) |  |
| 9% | N#CC(N)CCSCCCCC(=O)O (racemic) |  |
| 17% | NC(=O)C(N)CCSCCCCC(=O)O (racemic) |  |
| 28% | NNC(=O)C(N)CCSCCCCC(=O)O (racemic) |  |
| 9% | NC(CCSCCCCC(=O)O)C(=O)N1CCCCC1 (racemic) |  |
| 67% | CS(=O)(=O)NC(=O)C(N)CCSCCCCC(=O)O (racemic) |  |
| 8% | CNC(=O)C(N)CCSCCCCC(=O)O (racemic) |  |
